According to ChEMBL document CHEMBL2169867, “Novel β-amino acid derivatives as inhibitors of cathepsin A” (J Med Chem, 2012):
Calls of active or inactive are those of the source. The rule behind the calls is not given here.

Experiments:
Mus musculus [1] = experiment: Cardioprotective activity against angiotensin 2-induced cardiac hypertrophy in B6.129P2-ApoE/J mouse assessed as left ventricular end systolic pressure at 100 mg/kg/day, po administered BID after 4 weeks (reference value: 139.36 9.79 mmHg); format: functional, Heart left ventricle
Mus musculus [2] = experiment: Ratio of left ventricular wet weight to body weight in B6.129P2-ApoE/J mouse at 100 mg/kg/day, po administered BID after 4 weeks (reference value: 5.99 0.28 mg/g); format: functional
Mus musculus [3] = experiment: Cardioprotective activity against angiotensin 2-induced cardiac hypertrophy in B6.129P2-ApoE/J mouse assessed as mean arterial pressure at 100 mg/kg/day, po administered BID after 4 weeks (reference value: 99.03 6.82 mmHg); format: functional, Heart
Mus musculus [4] = experiment: Cardioprotective activity against angiotensin 2-induced cardiac hypertrophy in B6.129P2-ApoE/J mouse assessed as left ventricular relaxation time at 100 mg/kg/day, po administered BID after 4 weeks (reference value: 8.73 0.41 ms); format: functional, Heart left ventricle
Mus musculus [5] = experiment: Cardioprotective activity against angiotensin 2-induced cardiac hypertrophy in B6.129P2-ApoE/J mouse assessed as left ventricular end diastolic pressure at 100 mg/kg/day, po administered BID after 4 weeks (reference value: 15.49 1.95 mmHg); format: functional, Heart left ventricle
Mus musculus [6] = experiment: Cardioprotective activity against angiotensin 2-induced cardiac hypertrophy in B6.129P2-ApoE/J mouse assessed as ejection fraction at 100 mg/kg/day, po administered BID after 4 weeks (reference value: 51.14 2.49 %); format: functional, Heart
Mus musculus [7] = experiment: Cardioprotective activity against angiotensin 2-induced cardiac hypertrophy in B6.129P2-ApoE/J mouse assessed as heart rate at 100 mg/kg/day, po administered BID after 4 weeks (reference value: 403.23 7.98 bpm); format: functional
Mus musculus [8] = experiment: Toxicity in B6.129P2-ApoE/J mouse assessed as body weight at 100 mg/kg/day, po administered BID after 4 weeks (reference value: 30.48 0.52 g); format: organism-based; set-up: route oral; settings: in vivo, 672 h
Mus musculus [9] = experiment: Cardioprotective activity against angiotensin 2-induced cardiac hypertrophy in B6.129P2-ApoE/J mouse assessed as left ventricular wet weight at 100 mg/kg/day, po administered BID after 4 weeks (reference value: 182.03 […]); format: functional, Heart left ventricle
Neprilysin = Neprilysin (Homo sapiens, UniProt P08473); experiment: Inhibition of human recombinant NEP using Mca-RPPGFSAFK(Dnp)-OH as substrate incubated for 15 mins prior to substrate addition measured after 20 to 30 mins by fluorimetric analysis
Chain of Neprilysin (P08473 whole entry): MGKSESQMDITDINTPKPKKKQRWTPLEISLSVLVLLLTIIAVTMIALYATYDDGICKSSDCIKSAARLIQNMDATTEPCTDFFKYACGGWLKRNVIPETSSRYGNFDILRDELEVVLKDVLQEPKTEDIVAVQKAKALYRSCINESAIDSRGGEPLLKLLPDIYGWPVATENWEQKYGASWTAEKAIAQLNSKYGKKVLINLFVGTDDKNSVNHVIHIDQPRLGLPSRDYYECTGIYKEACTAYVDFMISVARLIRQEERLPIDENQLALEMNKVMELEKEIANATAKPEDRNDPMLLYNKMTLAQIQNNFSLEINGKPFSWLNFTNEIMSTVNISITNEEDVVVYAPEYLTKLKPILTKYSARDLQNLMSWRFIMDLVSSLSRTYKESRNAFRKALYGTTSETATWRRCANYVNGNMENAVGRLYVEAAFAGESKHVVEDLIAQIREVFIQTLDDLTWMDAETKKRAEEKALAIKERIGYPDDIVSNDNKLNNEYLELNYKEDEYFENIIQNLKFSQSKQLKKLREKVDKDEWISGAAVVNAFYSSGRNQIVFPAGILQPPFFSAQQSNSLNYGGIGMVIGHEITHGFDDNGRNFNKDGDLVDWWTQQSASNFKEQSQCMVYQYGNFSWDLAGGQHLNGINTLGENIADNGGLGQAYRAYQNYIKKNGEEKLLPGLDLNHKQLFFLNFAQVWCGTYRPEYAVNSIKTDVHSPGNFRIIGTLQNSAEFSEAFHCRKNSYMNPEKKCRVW
Summary of the method: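 Recombinant human NEP and inhibitor preincubated 15 min at room temperature in reaction buffer, then substrate added. Fluorescence read after 20-30 min at room temperature. % inhibition and IC50 calculated against internal high and low controls.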

Rattus norvegicus [10] = experiment: Antihypertensive activity in Wistar rat assessed as bradykinin-dependent diuresis at 1 mg/kg, iv administered as bolus measured as urine flow rate (reference value: 11.6 uL/min); format: functional
Mus musculus [11] = experiment: Cardioprotective activity against angiotensin 2-induced cardiac hypertrophy in B6.129P2-ApoE/J mouse assessed as mean arterial pressure at 100 mg/kg, po administered QD after 4 weeks (reference value: 99.03 6.82 mmHg); format: functional, Heart
[12] = AUC (0 to infinity) in Sprague-Dawley rat heart at 10 mg/kg, po; format: ADME, organism-based; set-up: time infinity, dose 10 mg/kg, route oral
Summary of the method: (§1)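 Male Sprague-Dawley rats; single oral 10 mg/kg in glycofurol 75 (19%)/Cremophor RH40 (6%)/water (75%). Plasma and heart sampled at eight time points over 24 h, three animals per time point, nonserial design. Heart homogenized with water (2 g per 1 g tissue). Concentrations measured by LC-MS/MS with a structurally related internal standard; AUC(0-inf) taken from plasma concentration-time curves.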

Rattus norvegicus [13] = experiment: Antihypertensive activity in Wistar rat assessed as increase in bradykinin level in urine at 30 mg/kg, po relative to vehicle-treated control; format: functional
Summary of the method: (§2)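 Male Wistar rats dosed po at 30 mg kg⁻¹ day⁻¹. Urine collected over 6 h before and after treatment. Bradykinin measured by commercial RIA; creatinine excretion also determined. Mean ± SEM, n = 9-10; paired t test.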

Mus musculus [14] = experiment: Cardioprotective activity against angiotensin 2-induced cardiac hypertrophy in B6.129P2-ApoE/J mouse assessed as left ventricular end diastolic pressure at 100 mg/kg, po administered QD after 4 weeks (reference value: 15.49 1.95 mmHg); format: functional, Heart left ventricle
Mus musculus [15] = experiment: Ratio of left ventricular wet weight to body weight in B6.129P2-ApoE/J mouse at 100 mg/kg, po administered QD after 4 weeks (reference value: 5.99 0.28 mg/g); format: functional
[16] = Cmax in Sprague-Dawley rat heart at 10 mg/kg, po; format: ADME, organism-based; set-up: dose 10 mg/kg, route oral; summary of the method: as §1
Mus musculus [17] = experiment: Cardioprotective activity against angiotensin 2-induced cardiac hypertrophy in B6.129P2-ApoE/J mouse assessed as left ventricular end systolic pressure at 100 mg/kg, po administered QD after 4 weeks (reference value: 139.36 9.79 mmHg); format: functional, Heart left ventricle
Mus musculus [18] = experiment: Toxicity in B6.129P2-ApoE/J mouse assessed as body weight at 100 mg/kg, po administered QD after 4 weeks (reference value: 30.48 0.52 g); format: organism-based; set-up: dose 100 mg/kg, route oral; settings: in vivo, 672 h
Rattus norvegicus [19] = experiment: Effect on glomerular filtration rate in Wistar rat assessed as change in creatinine excretion at 30 mg/kg, po relative to vehicle-treated control; format: functional, organism-based; set-up: dose 30 mg/kg; summary of the method: as §2
[20] = target: T1, Lysosomal protective protein (Homo sapiens, UniProt P10619); experiment: Inhibition of human recombinant Myc-His10-tagged cathepsin A expressed in baculovirus infected Sf9 cells using BodipyFL labeled bradykinin as substrate incubated for 15 mins prior to substrate addition measured after 15 mins by fluorimetric analysis
T1 sequence (P10619 whole entry): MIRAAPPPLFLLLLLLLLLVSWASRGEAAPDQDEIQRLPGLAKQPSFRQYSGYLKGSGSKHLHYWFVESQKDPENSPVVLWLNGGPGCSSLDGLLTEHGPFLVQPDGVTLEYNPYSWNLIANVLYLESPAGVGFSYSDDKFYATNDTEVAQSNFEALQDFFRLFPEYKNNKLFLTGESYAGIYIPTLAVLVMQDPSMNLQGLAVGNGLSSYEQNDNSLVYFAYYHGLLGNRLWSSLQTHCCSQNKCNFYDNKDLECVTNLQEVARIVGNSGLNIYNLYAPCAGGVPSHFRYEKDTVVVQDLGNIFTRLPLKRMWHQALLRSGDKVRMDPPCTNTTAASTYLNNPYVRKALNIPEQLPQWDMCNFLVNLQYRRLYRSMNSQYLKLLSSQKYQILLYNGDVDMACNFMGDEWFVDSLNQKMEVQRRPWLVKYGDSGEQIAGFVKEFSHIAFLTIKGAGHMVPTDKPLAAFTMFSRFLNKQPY

Rattus norvegicus [21] = experiment: Antihypertensive activity in Wistar rat assessed as bradykinin-dependent diuresis at 10 mg/kg, iv administered as bolus measured as urine flow rate (reference value: 11.6 uL/min); format: functional
Summary of the method: (§3)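 Anesthetized male Wistar rats prepared with urethane, carotid/jugular cannulae, continuous albumin-saline infusion and ureteral urine collection. Compound given as iv bolus at 10 mg/kg, alone or with HOE140 0.5 mg/kg iv. Urine volume measured over five successive 20 min periods; two-way ANOVA with Bonferroni post-tests, p < 0.05.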

Rattus norvegicus [22] = experiment: Cardioprotective activity against ventricular ischemia/reperfusion in Wistar rat assessed as duration of burst-pacing-induced atrial fibrillation at 30 mg/kg, po administered QD after 3 months (reference value: 25.00 18.09 s); format: functional, Cardiac atrium
Mus musculus [23] = experiment: Cardioprotective activity against angiotensin 2-induced cardiac hypertrophy in B6.129P2-ApoE/J mouse assessed as ejection fraction at 100 mg/kg, po administered QD after 4 weeks (reference value: 51.14 2.49 %); format: functional, Heart
[24] = AUC (0 to infinity) in Sprague-Dawley rat plasma at 10 mg/kg, po; format: ADME, organism-based; set-up: time infinity, dose 10 mg/kg, route oral; summary of the method: as §1
[25] = Cmax in Sprague-Dawley rat plasma at 10 mg/kg, po; format: ADME, organism-based; set-up: dose 10 mg/kg, route oral; summary of the method: as §1
Mus musculus [26] = experiment: Cardioprotective activity against angiotensin 2-induced cardiac hypertrophy in B6.129P2-ApoE/J mouse assessed as heart rate at 100 mg/kg, po administered QD after 4 weeks (reference value: 403.23 7.98 bpm); format: functional
Rattus norvegicus [27] = experiment: Antihypertensive activity in Wistar rat assessed as bradykinin-dependent diuresis at 10 mg/kg, iv administered as bolus measured as urine flow rate in presence of HOE140 (reference value: 11.6 uL/min); format: functional; summary of the method: as §3
CYP3A4 = CYP3A4 (Homo sapiens, UniProt P08684); experiment: (§4) Induction of CYP3A4 relative to control; format: ADME; settings: human
Chain of CYP3A4 (P08684 whole entry): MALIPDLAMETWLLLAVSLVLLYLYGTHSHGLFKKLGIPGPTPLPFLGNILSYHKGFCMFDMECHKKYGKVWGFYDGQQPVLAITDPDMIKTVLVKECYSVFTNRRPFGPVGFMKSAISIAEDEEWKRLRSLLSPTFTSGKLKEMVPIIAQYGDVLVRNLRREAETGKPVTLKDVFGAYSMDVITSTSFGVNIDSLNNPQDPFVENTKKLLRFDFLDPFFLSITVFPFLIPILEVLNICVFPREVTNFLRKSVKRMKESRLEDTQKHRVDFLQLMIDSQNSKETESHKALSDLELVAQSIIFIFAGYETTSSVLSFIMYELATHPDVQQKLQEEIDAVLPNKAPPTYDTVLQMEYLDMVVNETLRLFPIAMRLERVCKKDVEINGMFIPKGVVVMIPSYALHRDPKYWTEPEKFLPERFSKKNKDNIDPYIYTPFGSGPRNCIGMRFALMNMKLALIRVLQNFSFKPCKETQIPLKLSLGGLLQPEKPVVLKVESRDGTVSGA

Mus musculus [28] = experiment: Cardioprotective activity against angiotensin 2-induced cardiac hypertrophy in B6.129P2-ApoE/J mouse assessed as left ventricular wet weight at 100 mg/kg, po administered QD after 4 weeks (reference value: 182.03 […]); format: functional, Heart left ventricle
[29] = target: Cathepsin A (Homo sapiens); experiment: Inhibition of cathepsin A
Mus musculus [30] = experiment: Cardioprotective activity against angiotensin 2-induced cardiac hypertrophy in B6.129P2-ApoE/J mouse assessed as left ventricular relaxation time at 100 mg/kg, po administered QD after 4 weeks (reference value: 8.73 0.41 ms); format: functional, Heart left ventricle
[31] = Oral bioavailability in Sprague-Dawley rat at 10 mg/kg; format: ADME, organism-based; settings: in vivo
[32] = Drug metabolism in rat liver microsomes; format: ADME, Microsome; settings: read-out: Drug metabolism
[33] = Genotoxicity in micronucleus
Salmonella typhimurium = experiment: Genotoxicity against Salmonella typhimurium by AMES test; format: toxicity, organism-based; settings: salmonella enterica subsp. enterica serovar typhimurium
[34] = Drug metabolism in human liver microsomes; format: ADME, Microsome; settings: read-out: Drug metabolism
[35] = target: Voltage-gated inwardly rectifying potassium channel KCNH2 (Homo sapiens, UniProt Q12809); experiment: Inhibition of human ERG
Chain of Voltage-gated inwardly rectifying potassium channel KCNH2 (Q12809 whole entry): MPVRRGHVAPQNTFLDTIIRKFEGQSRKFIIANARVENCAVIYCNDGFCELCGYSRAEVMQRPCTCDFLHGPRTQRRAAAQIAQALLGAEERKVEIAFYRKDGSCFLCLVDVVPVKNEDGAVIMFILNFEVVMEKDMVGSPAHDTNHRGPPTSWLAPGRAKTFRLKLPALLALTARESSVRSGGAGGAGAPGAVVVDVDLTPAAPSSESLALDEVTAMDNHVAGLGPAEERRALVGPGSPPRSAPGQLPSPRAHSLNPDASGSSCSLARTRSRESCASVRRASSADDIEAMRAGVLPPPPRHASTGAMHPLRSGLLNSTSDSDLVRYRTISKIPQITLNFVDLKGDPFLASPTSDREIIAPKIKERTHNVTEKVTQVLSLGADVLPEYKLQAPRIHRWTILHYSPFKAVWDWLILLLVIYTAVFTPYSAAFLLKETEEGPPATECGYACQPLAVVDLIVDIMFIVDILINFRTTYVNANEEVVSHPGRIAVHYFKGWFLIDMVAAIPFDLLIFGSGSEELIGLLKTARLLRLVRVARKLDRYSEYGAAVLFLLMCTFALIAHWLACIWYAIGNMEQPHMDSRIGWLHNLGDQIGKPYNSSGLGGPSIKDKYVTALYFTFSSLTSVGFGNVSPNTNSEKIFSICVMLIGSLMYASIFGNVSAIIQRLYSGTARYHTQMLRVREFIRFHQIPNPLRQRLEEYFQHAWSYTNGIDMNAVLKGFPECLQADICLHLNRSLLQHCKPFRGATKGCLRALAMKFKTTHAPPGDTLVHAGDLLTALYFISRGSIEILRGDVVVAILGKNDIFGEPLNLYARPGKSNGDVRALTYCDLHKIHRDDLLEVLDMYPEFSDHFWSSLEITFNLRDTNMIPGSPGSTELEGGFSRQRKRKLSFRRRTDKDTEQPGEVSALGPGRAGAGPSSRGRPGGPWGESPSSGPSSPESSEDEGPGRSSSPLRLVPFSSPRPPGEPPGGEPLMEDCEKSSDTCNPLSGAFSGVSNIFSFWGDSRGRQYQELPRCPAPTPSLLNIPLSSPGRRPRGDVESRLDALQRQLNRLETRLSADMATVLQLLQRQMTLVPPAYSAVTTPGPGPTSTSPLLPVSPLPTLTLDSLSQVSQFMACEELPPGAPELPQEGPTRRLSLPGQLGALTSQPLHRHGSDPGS

[36] = Lipophilicity, log D of the compound; format: physicochemical; settings: octanol/water
[37] = Solubility of the compound; format: physicochemical
[38] = Permeability across human Caco2 cells; format: ADME, cell-based; settings: Caco-2, read-out: permeability
Cytochrome P450 3A4 = Cytochrome P450 3A4 (Homo sapiens, UniProt P08684); experiment: as §4; format: ADME
Chain of Cytochrome P450 3A4 (P08684 whole entry): as the sequence (P08684 whole entry) above

SMILES	IC50 (Neprilysin) [nM]	Activity (Rattus norvegicus [10]) [µL/min]	AUC(0-inf) [12] [ng·h/mL]	fold change (FC) (Rattus norvegicus [13])	Cmax [16] [ng/mL]	Activity (Rattus norvegicus [19])	IC50 [20] [nM]	AUC(0-inf) [24] [ng·h/mL]	Cmax [25] [ng/mL]	Emax (CYP3A4) [%]	inhibition (Neprilysin)	Papp [38] [×10⁻⁶ cm/s]	Activity (Cytochrome P450 3A4)	further results
CC(=O)S[C@@H]1CC2=CC(=O)CC[C@]2(C)[C@H]2CC[C@@]3(C)[C@@H](CC[C@@]34CCC(=O)O4)[C@H]12 [SPIRONOLACTONE]														Activity (Mus musculus [1]): 137.39 mmHg; Ratio (Mus musculus [2]): 5.07 mg/g; Activity (Mus musculus [3]): 103.99 mmHg; Time (Mus musculus [4]): 7.52 ms; Activity (Mus musculus [5]): 14.93 mmHg; Activity (Mus musculus [6]): 58.59%; Activity (Mus musculus [7]): 410.78 bpm; Activity (Mus musculus [8]): 28.84 g; Activity (Mus musculus [9]): 145.96 mg
COc1cc(C(=O)N[C@@H](CC(=O)O)c2ccccc2C)nn1-c1ccccc1F	1900	14.3	16000	2	3720	inactive	26	130000	22200	9				Activity (Mus musculus [11]): 95.88 mmHg; Activity (Mus musculus [14]): 8.32 mmHg; Ratio (Mus musculus [15]): 4.84 mg/g; Activity (Mus musculus [17]): 129.95 mmHg; Activity (Mus musculus [18]): 29.63 g; Activity (Rattus norvegicus [21]): 18.3 µL/min; Time (Rattus norvegicus [22]): 0.69 s; Activity (Mus musculus [23]): 57.89%; Activity (Mus musculus [26]): 407.11 bpm; Activity (Rattus norvegicus [27]): 15.3 µL/min; Activity (Mus musculus [28]): 142.69 mg; IC50 [29]: 26 nM; Time (Mus musculus [30]): 7.05 ms
Cc1ccccc1[C@H](CC(=O)O)NC(=O)c1cc(=O)n(-c2ccccc2F)[nH]1										0	Active			bioavailability [31]: < 5%; metabolised [32]: 10%; Activity [33]: Non-toxic; Activity (Salmonella typhimurium): Non-toxic; metabolised [34]: 10%; IC50 [35]: > 10000 nM; logD [36]: -0.16; solubility [37]: > 180 µg/mL
CC(C)(C)[C@@H](O)COc1cc(C(=O)N[C@@H](CC(=O)O)c2ccc(Cl)cc2Cl)nn1-c1ccccc1F	> 1000	36.5	2600	2	872	inactive	50	9300	2670		inactive	> 2	Not Active	
Cc1ccccc1[C@H](CC(=O)O)NC(=O)c1cc(OC[C@H](O)C(C)(C)C)n(-c2ccccc2F)n1	> 1000	27.7	1600	2	426	inactive		5300	1360		inactive	> 2	Not Active	
